dFosB activator = mouse delta FosB homodimer activation | activation, % at 25 µM | purified delta FosB, TAMRA-CDK5 oligo fluorescence polarization; percent of positive-control signal above neutral wells | 340,000 tested, 0.99% active | P13346;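 active = mean activation above about 17%, with every replicate also reaching it, limit read from the data, passing the limit was not always enough; inconclusive = only one of the two conditions met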
S100A4 inh HTS = inhibitors of human S100A4 binding to myosin IIA peptide | P26447 | AID 652163 | 360,000 tested, 0.14% active | inhibition, % at 10.7 µM | S100A4/TAMRA-MyoIIA peptide fluorescence polarization;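 active = mean inhibition of at least 70% across replicates, with every replicate also reaching that level; inconclusive = mean inhibition reaches 70% but some replicates fall short; inactive = mean inhibition below 70%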
Target sequence (P26447 whole entry, looked up): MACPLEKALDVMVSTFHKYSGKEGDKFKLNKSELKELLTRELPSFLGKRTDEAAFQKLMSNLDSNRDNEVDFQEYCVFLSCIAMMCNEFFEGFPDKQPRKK
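System – human S100A4 monomer protein, biochemical binding assay · Buffer or medium – Calcium-containing HEPES buffer, pH 7.2 · Timing – 5 min between mix addition and reading · Also added – TAMRA-labelled myosin IIA heavy-chain peptide probe, 5 nM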
SR-BI DiI inh = mouse SR-BI HDL lipid transfer inhibition. Q61009. ldlA[mSR-BI] CHO cells, DiI-HDL uptake fluorescence, 3 h. inhibition, % at 12.5 µM. 320,000 tested, 0.96% active. AID 488896;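 active = mean replicate inhibition of at least 70% and a set share of replicates each scoring 70 or more; inconclusive = meets just one of the two criteria; inactive = fails both criteria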
Target sequence (Q61009 whole entry, looked up): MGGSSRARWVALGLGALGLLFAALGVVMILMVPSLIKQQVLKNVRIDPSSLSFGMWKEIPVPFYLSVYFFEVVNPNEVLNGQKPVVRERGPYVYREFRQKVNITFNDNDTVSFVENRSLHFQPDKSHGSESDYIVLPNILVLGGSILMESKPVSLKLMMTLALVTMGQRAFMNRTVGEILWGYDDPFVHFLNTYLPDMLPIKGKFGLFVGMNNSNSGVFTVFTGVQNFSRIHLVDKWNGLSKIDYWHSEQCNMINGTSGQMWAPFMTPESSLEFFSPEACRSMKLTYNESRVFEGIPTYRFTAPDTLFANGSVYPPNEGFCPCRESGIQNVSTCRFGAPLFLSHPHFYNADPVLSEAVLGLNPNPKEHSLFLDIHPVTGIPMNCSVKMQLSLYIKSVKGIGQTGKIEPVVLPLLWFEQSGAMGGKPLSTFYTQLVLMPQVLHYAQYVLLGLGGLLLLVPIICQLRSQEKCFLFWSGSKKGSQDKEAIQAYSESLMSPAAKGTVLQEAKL
PvdQ acylase = P. aeruginosa PvdQ acylase inhibition | purified PvdQ acylase, fluorescence plate reader | inhibition, % at 10 µM | 340,000 tested, 0.063% active | AID 488965; in the data active = inhibition above about 30%, passing the limit was not always enough; inconclusive = no clear call, values can overlap the other calls
RAD54 inh = RAD54 (human) branch migration inhibition; inhibition, % at 10.4 µM; AID 602329; Q92698; 360,000 tested, 0.14% active; RAD54 Holliday junction branch migration, FAM/BHQ fluorescence;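 active = mean normalized replicate activity at least 40 and at least half of replicates scoring 40 or more; inconclusive = only one of the two criteria met; inactive = mean below 40 and under half of replicates reaching 40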;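 note: inhibitors cause a drop in the FAM fluorescence signal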
SR-BI uptake up = SR-BI HDL lipid transfer activation; CHO ldlA[mSR-BI] cells, DiI-HDL uptake fluorescence, 3 h; 100 = double the neutral-control signal; activation, % at 12.5 µM; 320,000 tested, 0.096% active;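 active = mean replicate activation of at least 60% and every replicate at or above 60%; inconclusive = mean or all-replicate condition met, but not both; inactive = mean below 60% and not all replicates reaching 60%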
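Test system: SR-BI-overexpressing, LDLR-lacking CHO cells; Also added: labelled HDL, 10 µg/mL; Measured by: bottom-read cell fluorescence after medium removal, ex 550/em 595 nm; Timing: 3 h uptake period with compound, 37 °C; Buffer or medium: F12, 0.5% BSA, 25 mM HEPES; Doses: single compound concentration, delivered by pin transfer.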
Numbers stand for hits; n = inactive; u = inconclusive; x = no result given. Shown are actives, neighbours in structure and some others; about 1.6% of the full set was active somewhere.

SMILES | dFosB activator | S100A4 inh HTS | SR-BI DiI inh | PvdQ acylase | RAD54 inh | SR-BI uptake up
C[C@@H]1CN([C@H](C)CO)C(=O)c2cc(C#Cc3ccccc3)cnc2O[C@@H]1CN(C)C(=O)c1ccccc1F | x | 74.4 | x | x | n | x
O=C(N/N=C/c1sc(N2CCOCC2)nc1-c1ccccc1)c1ccccc1Cl | n | n | 83 | n | n | n
COc1cccc(Nc2nc(-c3sc(NC(=O)CC(C)C)nc3C)cs2)c1 | n | n | 86 | n | n | n
CCCC#Cc1cnc2c(c1)C(=O)N([C@@H](C)CO)C[C@H](C)[C@@H](CN(C)C)O2 | x | n | x | x | n | x
O=C(C[C@H]1CC[C@H](NS(=O)(=O)c2ccc(F)cc2)[C@H](CO)O1)N1CCC(Cc2ccccc2)CC1 | x | n | x | x | n | x
C[C@H]1CN([C@@H](C)CO)C(=O)c2cc(NC(=O)CCCN(C)C)ccc2O[C@@H]1CN(C)S(C)(=O)=O | x | n | x | x | n | x
CCOc1ccc(NC(=O)CN2CCN(CC(=O)Nc3ccccc3OC)CC2)cc1 | n | n | 78 | n | n | n
O=C(CCc1nc2ccccc2c(=O)[nH]1)NCCN1C(=O)S/C(=C\c2ccccc2Cl)C1=O | n | n | n | n | n | n
COc1cc2c(cc1NC(=O)Nc1cccc(C)c1)oc1ccccc12 | n | x | 87 | n | n | n
CCNC(=O)COc1ccc2ccccc2c1 | n | x | n | 35 | n | n
C[C@@H]1CN([C@@H](C)CO)S(=O)(=O)c2ccc(-c3ccccc3)cc2O[C@@H]1CN(C)C(=O)Cc1ccccc1 | x | n | x | x | n | x
COc1ccc(OC)c(CN2CCN(C(=O)c3ccc(S(=O)(=O)Nc4ccccc4F)cc3)CC2)c1 | n | n | n | n | n | n
COc1ccc(C(=O)N=c2sc3c(C)ccc(OC)c3n2C)cc1 | n | n | 77 | n | n | n
CCCNC(=O)C[C@@H]1CC[C@@H]2[C@@H](COc3ccc(NC(=O)c4ccc(Cl)cc4)cc3C(=O)N2C)O1 | x | n | x | x | n | x
C[C@@H]1CN([C@H](C)CO)C(=O)c2cc(NS(=O)(=O)c3cccs3)ccc2O[C@H]1CN(C)Cc1ccc(C(F)(F)F)cc1 | x | n | x | x | n | x
Cc1ccc(CN2C(=O)C(C)Oc3ccc(C)cc32)cc1 (centres undefined) | x | n | x | x | n | x
COc1ccc(C2NCCc3c2[nH]c2ccccc32)cc1COc1ccc(F)cc1 (centres undefined) | 62 | n | n | 39 | x | n
CN1C(=O)c2cc(NC(=O)c3cccs3)ccc2OC[C@@H]2O[C@@H](CC(=O)O)CC[C@H]21 | x | n | x | x | n | x
CCN1C(=O)c2cccc3c(NC(=O)c4cccc(N5C(=O)CCC5=O)c4)ccc1c23 | n | x | n | n | x | n
Cc1occc1C(=O)Nc1sc2c(c1C(N)=O)CCC(C(C)(C)C)C2 (centres undefined) | n | n | n | n | n | n
COCC(=O)N1[C@@H](C#N)[C@@H](c2ccccc2-c2ccccc2F)[C@@H]1CO | x | n | x | x | x | x
CN(CC(=O)Nc1ccccc1Br)C(=O)c1cccc(S(=O)(=O)N2CCc3ccccc32)c1 | n | n | 82 | n | n | n
Cn1cnc(S(=O)(=O)N[C@H]2C=C[C@@H](CC(=O)Nc3ccc(-c4ccccc4)cc3)O[C@H]2CO)c1 | x | n | x | x | n | x
O=[N+]([O-])c1ccccc1/C=C/C=N/Nc1nc(N2CCCCC2)nc(N2CCCCC2)n1 | n | n | 79 | n | x | n
c1cc2c3c(cccc3c1)NC(c1ccc3c(c1)OCO3)N2 | 36 | n | n | n | n | n
SMILES | dFosB activator | S100A4 inh HTS | SR-BI DiI inh | PvdQ acylase | RAD54 inh | SR-BI uptake up
COc1ccc(/C=C2\SC(=S)N(C(C)C(=O)NC3C=CS(=O)(=O)C3)C2=O)cc1 (centres undefined) | n | n | n | n | n | n
CCc1ccc(Nc2n[n+](-c3ccccc3)c(-c3ccc(N(CC)CC)cc3)s2)cc1 | 74.6 | n | n | n | n | n
Nc1ccc(-c2cc(-c3cccc(N)c3)nc(-c3ccccc3)n2)cc1 | n | n | n | n | n | n
N#C[C@@H]1[C@H](c2ccccc2C2=CCCCC2)[C@H](CO)N1C(=O)NC1CCCC1 | x | 131 | x | x | x | x
O=C(/C=C/c1cccs1)NC(=S)NNC(=O)c1ccccc1O | n | n | 101 | n | x | n
Cc1ccccc1NC(=O)CSc1nc(-c2ccccc2)cc(=O)[nH]1 | n | n | n | n | n | n
C[C@@H](NC(=O)C[C@@H]1CC[C@@H](NS(=O)(=O)c2cccc(F)c2)[C@@H](CO)O1)c1ccccc1 | x | n | x | x | n | x
CC(C)NC(=O)N(C)C[C@H]1OCCCC[C@H](C)Oc2ccc(NS(=O)(=O)c3ccc(F)cc3)cc2C(=O)N([C@H](C)CO)C[C@H]1C | x | n | x | x | n | x
COCC(=O)Nc1ccc2c(c1)C(=O)N(C)C[C@@H](OC)[C@H](C)CN(C(=O)c1cnccn1)[C@@H](C)CO2 | x | n | x | x | n | x
O=C(Nc1sc2c(c1C(=O)NCc1ccco1)CCCC2)c1ccc2c(c1)OCO2 | n | x | 82 | n | n | n
Nc1ccc(C2=Nc3cccc4cccc(c34)N2)cc1 | 41 | n | n | n | n | n
C[C@@H]1CN([C@@H](C)CO)C(=O)c2ccccc2-c2ccccc2CO[C@H]1CN(C)CC1CC1 | x | n | x | x | n | x
O=C(N/N=C/c1ccc[nH]1)c1cc(-c2ccc(Cl)cc2)nc2ccccc12 | n | n | 93 | n | x | n
COc1ccc2c(c1OC)C(=O)OC2C1c2c(cc3c(c2OC)OCO3)CCN1C (centres undefined) | n | n | n | n | n | n
CC(=O)N1CCN(c2ccc(Nc3ncnc4c3oc3ccccc34)cc2)CC1 | n | x | n | n | n | n
COc1ccc(-c2ccc(C#N)c(SCC(=O)Nc3sc4c(c3C#N)CCC4)n2)cc1 | n | x | x | n | n | x
CCOc1ccccc1NC(=O)c1cc(Cl)ccc1NC(=O)c1ccco1 | n | x | 81 | n | x | n
CC(C)c1c(C(=O)N/N=C/c2ccc(C(F)(F)F)cc2)nnn1-c1nonc1N | n | n | 77.1 | n | n | n
C[C@@H]1CCCCO[C@H](CN(C)C(=O)Nc2ccc(F)cc2)[C@@H](C)CN([C@@H](C)CO)C(=O)c2cc(NC(=O)CCCN(C)C)ccc2O1 | x | n | x | x | x | x
O=C(N[C@@H]1C=C[C@@H](CC(=O)N2CCCCC2)O[C@H]1CO)c1ccc2c(c1)OCO2 | x | n | x | x | n | x
O=C(C[C@@H]1C[C@H]2c3cc(NC(=O)CC4CC4)ccc3O[C@H]2[C@H](CO)O1)NCc1ccccn1 | x | n | x | x | n | x
COC(=O)C[C@H]1C=C[C@@H](NC(=O)c2ccccc2)[C@H](CO)O1 | x | n | x | x | n | x
NC(N)=NN=C1c2ccccc2-c2ccccc21 | n | n | n | n | 82 | n
O=C(N/N=C/c1ccc(-c2cccc([N+](=O)[O-])c2)o1)c1ccc([N+](=O)[O-])cc1 | n | n | 81.7 | n | x | n
OC(CNCC(c1ccc(Cl)cc1Cl)c1c[nH]c2ccccc12)c1ccccc1 (centres undefined) | 83.4 | n | n | n | n | n
COc1ccc(C2NCCc3c2[nH]c2ccccc32)cc1CN1CCc2cc(OC)c(OC)cc2C1C (centres undefined) | 63 | x | x | n | x | x

Screening results as filed in PubChem BioAssay.
